Measured values published in ChEMBL document CHEMBL4513216, “Probing the Open Global Health Chemical Diversity Library for Multistage-Active Starting Points for Next-Generation Antimalarials” (ACS Infect Dis, 2020).

Test: Toxicity liver stage against HepG2, at 10uM
Type: cell-based
Set-up: test concentration 10 uM, cell line HepG2-A16-CD81EGFP
Conditions: human, HepG2-A16-CD81EGFP cells; read-out: INHIBITION
How it was run: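 Uninfected HepG2-A16-CD81EGFP cells, 3 × 10^3 per well, 1536-well, plated on prespotted compound at 10 μM final, parasite-free screening media added to match infected plates; puromycin 10 μM positive, DMSO 0.5% negative; run in parallel with 48 h PbLuc assay at 37 °C, 5% CO2; viability by CellTiter-Glo luminescence, normalized to controls.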
For `O=c1ncn(-c2ccccc2F)c2ncccc12`, the cytotoxicity at 10 µM was -2.26%. Compound `CCCN(CCC)C1(Cc2cc(-c3cccc(O)c3)on2)COC1` has a cytotoxicity at 10 µM of -1.19%. With `O=C(Cc1ccccc1)NC[C@H]1Cn2ccnc2CO1` the cytotoxicity at 10 µM was 0.148%. Compound `CC(C)CCc1n[nH]c(C(=O)O)c1Cl` has a cytotoxicity at 10 µM of -5.47%. In the case of `CC(C)NC(=O)CNC(=O)N1CCc2c([nH]c3ccc(Cl)cc23)C1`, the cytotoxicity at 10 µM was 7.15%. In the case of `COCCN1C[C@@H]2CN(S(=O)(=O)c3cccs3)C[C@@H]2C1=O`, the cytotoxicity at 10 µM was 0.258%. With `NC(=O)N1CC[C@H]2CO[C@H](CNC(=O)c3ccnnc3)[C@H]2C1` the cytotoxicity at 10 µM was -4.7%. With `CC(C)c1nc(-c2cc(C(=O)NCCCO)c3ccccn23)cs1` the cytotoxicity at 10 µM was 9.7%. In the case of `Cc1cccc(CN2C[C@@H]3OCCN(C)[C@@H]3C2)n1`, the cytotoxicity at 10 µM was 1.73%. With `COCc1ncn2c1CN(C(=O)Nc1ccccc1)CC2` the cytotoxicity at 10 µM was 0.763%. Compound `Cn1cccc1CN1CCc2ncnc(-c3cccnc3)c2CC1` has a cytotoxicity at 10 µM of 9.03%. `COCCO[C@H]1CCN(C(=O)c2ccco2)[C@H]1Cc1cnn(C)c1` showed a cytotoxicity at 10 µM of 2.4%. `O=C(c1ccccc1)N1CC[C@H]2C[C@@H](c3nccs3)O[C@@H]2C1` gave a cytotoxicity at 10 µM of -5.44%. Work on `Cc1cccc(CSc2ncc(Br)c(C(=O)O)n2)c1` yielded a cytotoxicity at 10 µM of -9.41%. In the case of `Cc1ccc(-c2cc(C(=O)O)sn2)cc1`, the cytotoxicity at 10 µM was 2.2%. For `CCCc1nnsc1C(=O)NCC1CCN(S(C)(=O)=O)CC1`, the cytotoxicity at 10 µM was -19.7%. Work on `Cn1c(SCC(N)=O)nnc1-c1csc2c1CCCC2` yielded a cytotoxicity at 10 µM of 36.2%. Work on `Cc1cnc(CCNC(=O)C2CCN(S(=O)(=O)c3ccc(F)cc3)C2)s1` (stereo unspecified) yielded a cytotoxicity at 10 µM of 2.56%. `CNc1nccnc1C1CN(C(=O)c2cc[nH]n2)CCO1` (stereo unspecified) showed a cytotoxicity at 10 µM of -12.3%. Compound `Cc1ncsc1C(=O)N1CCC(c2ncncc2-c2ccnc(N)c2)C1` (stereo unspecified) has a cytotoxicity at 10 µM of -0.197%. Compound `COCCNC(=O)c1cc(C)nc(C2CCN(C)CC2)n1` has a cytotoxicity at 10 µM of -2.48%. With `CCC(=O)N1CCC(c2nc3c(c(NC)n2)CN(C)CC3)C1` (stereo unspecified) the cytotoxicity at 10 µM was -3.74%. `O=C(CC1CCCC1)N1CCOC(c2nc(-c3ncccn3)no2)C1` (stereo unspecified) gave a cytotoxicity at 10 µM of -13.2%. `CNC(=O)Nc1cnc2cc(Cl)ccc2c1O` showed a cytotoxicity at 10 µM of -30%. `Cc1nccn1-c1cncc(C2CCCN2Cc2cccnc2)n1` (stereo unspecified) showed a cytotoxicity at 10 µM of -20.4%. Compound `CC(O)CN1CCN(Cc2cccc(C#N)c2)CC1` (stereo unspecified) has a cytotoxicity at 10 µM of 9.56%. With `O=C(CSc1nnc(N2CCCC2)s1)NC(=O)Nc1ccccc1` the cytotoxicity at 10 µM was 3.59%. `CCOC(C)c1nc(COc2nc(C)no2)cs1` (stereo unspecified) showed a cytotoxicity at 10 µM of -1.64%. `COc1ccccc1C1(CNc2cn[nH]c(=O)c2Cl)CC1` gave a cytotoxicity at 10 µM of 54.8%. `CN1CCN(C2CCN(Cc3cn4ccccc4n3)CC2)C1=O` gave a cytotoxicity at 10 µM of 19.1%. `Cc1cccc(N2CCC(NC(C)c3cccs3)CC2)n1` (stereo unspecified) showed a cytotoxicity at 10 µM of -17.2%. For `Cc1[nH]ncc1CCCNC(=O)N1CCN2CCCCC2C1` (stereo unspecified), the cytotoxicity at 10 µM was 5.8%. For `Cc1ccc(C)c(Oc2ccc(CNC(=O)C3CNC(=O)N3)cn2)c1` (stereo unspecified), the cytotoxicity at 10 µM was 0.577%. In the case of `Cc1ccc(CN(C)C(=O)CN2CCc3ccccc3C2)o1`, the cytotoxicity at 10 µM was -6.9%. With `COc1ncnc(N(C)C)c1NC(=O)c1cscc1C` the cytotoxicity at 10 µM was -1.7%. `FC(F)(F)Sc1ccccc1NCc1nc(C2CC2)no1` showed a cytotoxicity at 10 µM of 0.858%. `Cc1ccc(N2CCCC(N(C)c3nn4cc(C)nc4s3)C2)nn1` (stereo unspecified) showed a cytotoxicity at 10 µM of 8.45%. With `CNS(=O)(=O)c1ccccc1N1CCN(C(=O)C(C)C)CC1` the cytotoxicity at 10 µM was 4%. In the case of `CCOCCS(=O)(=O)Cc1ccn(-c2cccc(F)c2)n1`, the cytotoxicity at 10 µM was 4.48%. With `Cc1nn(C)c(N(C)C)c1CNCc1cccc(Br)c1` the cytotoxicity at 10 µM was -7.98%. In the case of `CCOCCNC(=O)Nc1cccc(-c2nccn2C)c1`, the cytotoxicity at 10 µM was -3.26%. `CC(=O)N1CCN(C(=O)C(C)OCC(F)(F)F)CC1` (stereo unspecified) showed a cytotoxicity at 10 µM of -10.8%. In the case of `CC(C)C(C(=O)N1CCCN(Cc2cscn2)CC1)n1cncn1` (stereo unspecified), the cytotoxicity at 10 µM was -2.1%. For `Cc1cccc(C(=O)N2CCN(c3ccccc3F)CC2)n1`, the cytotoxicity at 10 µM was 1.83%. `COC(=O)C(C)(C)NC(=O)C1CC(=O)N(CC(C)C)C1` (stereo unspecified) gave a cytotoxicity at 10 µM of -152%. For `N#Cc1ncn(CCC(=O)Nc2cc(Cl)ccc2Cl)n1`, the cytotoxicity at 10 µM was -161%. `Clc1cncc(N2CCCC2c2nnc3n2CCCCC3)n1` (stereo unspecified) showed a cytotoxicity at 10 µM of -7.44%. Compound `CCC(NC(=O)Nc1ccc(OC)c(C)c1)c1noc(C)n1` (stereo unspecified) has a cytotoxicity at 10 µM of -12%. `O=C(Nc1cc(C2CCOCC2)[nH]n1)c1cscn1` gave a cytotoxicity at 10 µM of -7.84%. Work on `CN(C(=O)CCOc1ccccc1)C1CCN(CC2CCOC2)CC1` (stereo unspecified) yielded a cytotoxicity at 10 µM of -7.7%. `O=C(NCCCO)Nc1ccccc1` showed a cytotoxicity at 10 µM of 1.52%. `COc1ccc(CNc2nnc(CC(C)(C)C)o2)cc1C#N` showed a cytotoxicity at 10 µM of -10.1%. `Cn1cc(-c2cccc(CNC(=O)N3CCC[C@@H]3CO)c2)cn1` showed a cytotoxicity at 10 µM of -5.89%. With `c1cnc(N2CCC(NCc3cnc(C4CCC4)s3)CC2)nc1` the cytotoxicity at 10 µM was 4.24%. Work on `Cc1cc2c(cc1C)C(NC1CC1)CCCO2` (stereo unspecified) yielded a cytotoxicity at 10 µM of 4.57%. `CC(C)S(=O)(=O)Cc1cccc(NC(=O)c2ccc[nH]2)c1` gave a cytotoxicity at 10 µM of -0.118%.
